{"data": "Measured values pooled from the literature", "target": "Phosphatidylinositol 4-kinase beta (PI4KB, Homo sapiens, UniProt Q9UBF8)", "note": "Protocols differ between the studies behind these lines."}
{"SMILES": "O=C(Nc1c[nH]nc1C(=O)NC1CCNCC1)c1cc(F)cc(F)c1", "observed": "binding", "method": "competition with immobilised ligand", "concentration": "1 µM", "remaining binding": "100%"}
{"SMILES": "CC(C)CC(=O)N1CCc2nc(-c3ccc(Br)cc3)nc(N(C)Cc3ccccc3)c2C1", "observed": "cell-free assay", "method": "competition with immobilised ligand", "concentration": "0.1 µM", "remaining binding": "100%"}
{"SMILES": "CN(c1nccc(-c2cnn3ncccc23)n1)C1CC1", "observed": "binding", "concentration": "1 µM", "remaining binding": "100%"}
{"SMILES": "CNC(=O)[C@@H]1CC[C@@H](n2c(-c3ccc4cnccc4c3)nc3ccc(C(=O)NCc4cccc(C(N)=O)c4)cc32)C1", "observed": "binding", "method": "competition with immobilised ligand", "concentration": "1 µM", "remaining binding": "96%"}
{"SMILES": "O=C(N1CCS(=O)(=O)CC1)N1C[C@H](c2ccc(OC(F)(F)F)cc2)C[C@H](c2nc(C3CC3)no2)C1", "observed": "cell-free assay", "method": "competition with immobilised ligand", "concentration": "1 µM", "remaining binding": "100%"}
{"SMILES": "Cc1cnn2ncc(-c3ccnc(N(C)C)n3)c2c1", "observed": "binding", "concentration": "1 µM", "remaining binding": "56%"}
{"SMILES": "CSc1cccnc1N1CCN(Cc2nc3ccccc3[nH]2)CC1", "observed": "cell-free assay", "method": "competition with immobilised ligand", "concentration": "1 µM", "remaining binding": "73%"}
{"SMILES": "COc1cnc(Nc2cccc(S(N)(=O)=O)c2)nc1N1CCN(c2ccccc2)C(=O)C1", "observed": "binding", "method": "competition with immobilised ligand", "concentration": "1 µM", "remaining binding": "13%"}
{"SMILES": "O=C(NCCCN1CCOCC1)c1ccc(Nc2nccc(-c3cc4ccccc4s3)n2)cc1", "observed": "binding", "method": "competition with immobilised ligand", "concentration": "1 µM", "remaining binding": "45%"}
{"SMILES": "CN(C)c1nccc(-c2cnc3ncccn23)n1", "observed": "binding", "concentration": "1 µM", "remaining binding": "79%"}
{"SMILES": "O=C(NCCCN1CCOCC1)c1ccc(Nc2ncc(Cl)c(-c3ccc(Cl)s3)n2)cc1", "observed": "binding", "method": "competition with immobilised ligand", "concentration": "1 µM", "remaining binding": "100%"}
{"SMILES": "c1ccc(N2CCN(Cc3nc4ccccc4[nH]3)CC2)nc1", "observed": "cell-free assay", "method": "competition with immobilised ligand", "concentration": "1 µM", "remaining binding": "100%"}
{"SMILES": "CN(C)c1ncc(F)c(-c2cnn3ncccc23)n1", "observed": "binding", "concentration": "1 µM", "remaining binding": "100%"}
{"SMILES": "CNC(=O)Nc1ccc2c(c1)[C@@]1(CC2)OC(=O)N(CC(=O)N(Cc2ccc(F)cc2)[C@@H](C)C(F)(F)F)C1=O", "observed": "cell-free assay", "method": "competition with immobilised ligand", "concentration": "1 µM", "remaining binding": "71%"}
{"SMILES": "O=C(c1ccc(Nc2ncc(Cl)c(-c3ccc(Cl)s3)n2)cc1)N1CCC(N2CCCC2)CC1", "observed": "binding", "method": "competition with immobilised ligand", "concentration": "1 µM", "remaining binding": "100%"}
{"SMILES": "Nc1c(C(=O)NCc2ccc(C(=O)NCCCC3CCCCC3)cc2)cnn1-c1ccccc1", "observed": "cell-free assay", "method": "competition with immobilised ligand", "concentration": "0.1 µM", "remaining binding": "100%"}
{"SMILES": "C[C@@H]1CCN(c2nccc(-c3cnn4ncccc34)n2)C1", "observed": "binding", "concentration": "1 µM", "remaining binding": "20%"}
{"SMILES": "CCN1CCN(Cc2ccc(C(=O)Nc3ccc(C)c(Oc4ccc5c(c4)CC(=O)N5)c3)cc2C(F)(F)F)CC1", "observed": "binding", "method": "competition with immobilised ligand", "concentration": "1 µM", "remaining binding": "100%"}
{"SMILES": "N[C@@H]1CCN(c2nccc(-c3cnn4ncccc34)n2)C1", "observed": "binding", "concentration": "1 µM", "remaining binding": "80%"}
{"SMILES": "CCOC(=O)c1cc2cc(-c3cc(C(=O)NCc4ccc(C(=O)O)cc4)nn3C)ccc2[nH]1", "observed": "cell-free assay", "method": "competition with immobilised ligand", "concentration": "0.1 µM", "remaining binding": "79%"}
{"SMILES": "CN(CCCC(F)(F)F)c1nccc(-c2cnn3ncccc23)n1", "observed": "binding", "concentration": "1 µM", "remaining binding": "100%"}
{"SMILES": "c1cncc(-c2cccc(Nc3nccc(NC4CCCCC4)n3)c2)c1", "observed": "binding", "method": "competition with immobilised ligand", "concentration": "10 µM", "remaining binding": "1.1%"}
